# The list is not random: actives were taken first. Their share in the collection is about 2.2%.
# DNA FID counter-1: fluorescent intercalator displacement, NS3 helicase counter-screen | actives 0.17% (n = 290,000) | DNA fluorescent intercalator displacement, fluorescence | inhibition, % at 7.9 µM;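 note: higher means more ethidium bromide displaced from hairpin DNA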
# DAGLB inh: diacylglycerol lipase beta (human) inhibition | Q8NCG7 | HEK293T DAGLB membrane lysate, EnzChek fluorogenic substrate | inhibition, % at 5.17 µM | actives 0.059% (n = 340,000) | AID 504411; in the data active = inhibition above about 34%
# GRK2 aptamer HTS: human GRK2 inhibition via aptamer displacement | P25098 | inhibition of aptamer binding, % at 10 µM | actives 0.59% (n = 330,000) | bead flow cytometry, FAM-aptamer displacement from GRK2;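 active = inhibition of aptamer binding above 40%, roughly 3 SD of noise, on plates passing a quality check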;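 note: median bead fluorescence of bound FAM aptamer so fluorescent compounds give negative values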
# Target sequence (P25098 whole entry, looked up): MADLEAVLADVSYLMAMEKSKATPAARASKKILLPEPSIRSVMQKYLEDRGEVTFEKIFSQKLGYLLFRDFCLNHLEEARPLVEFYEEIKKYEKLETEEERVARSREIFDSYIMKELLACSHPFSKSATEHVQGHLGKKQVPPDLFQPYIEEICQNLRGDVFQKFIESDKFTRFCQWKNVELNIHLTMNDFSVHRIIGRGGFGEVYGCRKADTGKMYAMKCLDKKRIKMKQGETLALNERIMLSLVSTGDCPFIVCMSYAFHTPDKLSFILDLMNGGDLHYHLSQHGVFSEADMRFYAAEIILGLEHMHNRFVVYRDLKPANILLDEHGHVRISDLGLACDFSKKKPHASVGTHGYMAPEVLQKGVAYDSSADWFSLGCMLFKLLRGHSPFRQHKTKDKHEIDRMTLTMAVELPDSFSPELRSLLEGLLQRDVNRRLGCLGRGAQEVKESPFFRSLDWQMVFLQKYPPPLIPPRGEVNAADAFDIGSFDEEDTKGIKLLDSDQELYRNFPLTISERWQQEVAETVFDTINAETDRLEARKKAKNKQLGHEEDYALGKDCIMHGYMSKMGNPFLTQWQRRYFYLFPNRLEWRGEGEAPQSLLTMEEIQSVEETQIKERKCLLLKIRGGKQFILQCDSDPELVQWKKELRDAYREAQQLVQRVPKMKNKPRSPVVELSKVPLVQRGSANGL
# NS3 helicase inh: HCV NS3 helicase inhibition; NS3 helicase DNA unwinding, Cy5 molecular beacon fluorescence; inhibition, % at 10.9 µM; actives 0.56% (n = 290,000);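 active = inhibition above the mean of all tested compounds plus 3 SD, set per campaign, cut at about 35% in these data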
#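 Material: hepatitis C virus NS3 helicase domain fragment enzyme; measured by: Cy5 fluorescence, 0 and 60 min reads; control set: DMSO and thioflavine S; incubation: 60 min unwinding reaction at 25 °C after ATP addition; read-out basis: % inhibition from 60/0 min fluorescence ratio, DMSO 0%, thioflavine S 100%; repeats: singlicate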
# GPR7 antag: antagonists of human GPR7 (neuropeptides B/W receptor 1) | P48145 | GPR7-expressing cells, fluorescence antagonist assay | inhibition, % at 4.4 µM | actives 1.1% (n = 290,000) | AID 1861; in the data active = inhibition above about 16%, passing the limit was not always enough;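 note: cells stimulated with the agonist NPW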
# HCV core dimer: blocks dimerization of HCV core protein; inhibition, % at 5 µM; TR-FRET GST/Flag-core106 dimerization, 1536-well; actives 0.33% (n = 300,000);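 active = inhibition above the mean of all tested compounds plus 3 SD, set per screening campaign, cut at about 45% in these data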
#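 Material: GST/Flag-tagged HCV core106 proteins. Incubation: 4 h, 22.5 °C incubation. Read-out basis: inhibition (%) from 671 over 617 nm ratio. Measured by: TR-FRET, excitation 340 nm, emission 617 and 671 nm.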
# NS3 helicase cf: confirmation of Hepatitis C virus NS3 helicase inhibitors. shares compounds with NS3 helicase inh. NS3 helicase DNA unwinding, Cy5 molecular beacon fluorescence. inhibition, % at 10.9 µM. actives 31% (n = 1,600). AID 1943;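 active = inhibition above the mean of all tested compounds plus 3 SD, cutoff set per campaign, cut at about 36% in these data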
# DNA FID counter-2: counter-screen for HCV NS3 helicase inhibitors: DNA intercalator displacement. DNA fluorescent intercalator displacement, fluorescence. shares compounds with NS3 helicase inh. inhibition, % at 7.9 µM. actives 4% (n = 1,600);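 note: higher means more displacement of ethidium bromide from the DNA hairpin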
# DNA FID DR: displaces fluorescent intercalator from DNA, HCV helicase counter-screen. fluorescent intercalator displacement from DNA, fluorescence. IC50, µM. AID 2172. shares compounds with NS3 helicase inh. 120 tested, under 10 active; call rule not given here
# Hits are given with their value; 0 = inactive; - = not tested or not shown. Cut-off read from the data, not from the text of the source, unless noted: active = inhibition above about 37%; inactive = the rest.
SMILES,DNA FID counter-1,DAGLB inh,GRK2 aptamer HTS,NS3 helicase inh,GPR7 antag,HCV core dimer,NS3 helicase cf,DNA FID counter-2,others
Cn1nnnc1SCC(=O)N1CCCCC1,0,0,0,0,0,0,-,-,
O=C1C(=O)N(Cc2ccco2)C(c2cccs2)/C1=C(\O)c1cccc([N+](=O)[O-])c1 (stereo unspecified),0,0,0,43,0,0,0,0,
CCCCNC(=S)N(CCCN(C)C)Cc1cc2cc3c(cc2[nH]c1=O)OCO3,0,0,0,0,0,0,-,-,
CS(=O)(=O)c1sc2nc(-c3cccs3)cc(-c3ccccc3)c2c1N,0,0,0,46,0,51,78,0,
Cc1nn(Cc2ccc(Cl)cc2)c(C)c1NC(=O)c1noc2c1CCc1ccccc1-2,0,0,0,57,0,0,0,0,
Clc1cccc(C2Nc3cccc4cccc(c34)N2)c1Cl,0,0,0,49,0,0,0,0,
COc1cc(C(=O)N/C(=C/c2ccc(F)cc2)C(=O)NC(C(=O)O)c2ccccc2)cc(OC)c1OC (stereo unspecified),0,0,0,37,0,0,0,0,
Cc1cccc(NC(=O)CCc2nc3sc4c(c3c(=O)[nH]2)CCCC4)c1,-,0,0,-,-,0,-,-,
CCOC(=O)c1c(N)sc2c1CCC(C)C2 (stereo unspecified),0,0,0,43,0,0,0,0,
CCOC(=O)C1CCCN(C(=O)c2cc3c(=O)n(C)c4ccccc4c3n2C)C1 (stereo unspecified),0,0,0,75,0,0,0,0,
CCCOc1ccc(NC(=O)CC2C(=O)N(CC)C(=S)N2CCNC(C)=O)cc1 (stereo unspecified),0,0,0,0,0,0,-,-,
O=C(/C=C/c1ccccc1Cl)c1ccccc(=O)c1O,0,0,0,44,0,0,78,0,DNA FID DR=0
Cc1ccc(C)c(/C=C/C(=O)c2ccccc(=O)c2O)c1,0,0,0,38,0,0,77,0,DNA FID DR=0
COc1ccc(NC(=O)COC(=O)c2ccc(Cl)c(S(N)(=O)=O)c2)c([N+](=O)[O-])c1,0,0,0,0,0,0,-,-,
CCOC(=O)c1cnc2c(Cl)cccc2c1NCCCN1CCOCC1,0,0,-,0,0,0,-,-,
O=S(=O)(Nc1nc2ccccc2nc1NCC1CCCO1)c1ccc(F)cc1 (stereo unspecified),0,0,0,42,0,0,0,0,
COC(=O)CNc1nc(C2CC2)nc2c1nnn2Cc1ccccc1Cl,0,0,0,0,0,0,-,-,
Cc1cc(O)c(C(C)C)cc1N=Nc1ccccc1C(=O)O,0,0,0,0,0,0,-,-,
CC(=O)OCC1=C(C(=O)O)N2C(=O)C(NC(=O)c3ccc(COc4ccc(Cl)cc4)o3)C2SC1 (stereo unspecified),0,0,0,0,0,0,-,-,
CCc1ccc(NC(=S)N2CCC(NC(=O)C3CCCCC3)CC2)cc1,0,0,0,0,0,0,-,-,
Cc1ccc(-c2nn(-c3ccccc3)cc2/C=C2\SC(=S)N(CC(=O)O)C2=O)cc1,0,0,0,47,0,0,61,46,
CCOc1ccc(N2C(=O)C3Sc4[nH]c(=O)sc4C(/C=C/c4ccccc4)C3C2=O)cc1 (stereo unspecified),0,0,0,37,0,0,62,0,DNA FID DR=0
COc1cc2c(cc1CNC[C@H]1O[C@@H](n3ccc(N)nc3=O)[C@H](O)[C@@H]1O)OCO2,-,0,-,-,-,-,-,-,
COc1ccccc1-n1c(SCC(=O)NC(C)(C)C)nc(O)cc1=O,0,0,0,36,0,0,0,0,
Cc1ccc(C(c2cc(Cl)c3cccnc3c2O)N2CCN(C)CC2)cc1 (stereo unspecified),0,0,0,42,0,0,70,67,
SMILES,DNA FID counter-1,DAGLB inh,GRK2 aptamer HTS,NS3 helicase inh,GPR7 antag,HCV core dimer,NS3 helicase cf,DNA FID counter-2,others
O=C(CSc1nc2ccccc2n1Cc1ccccc1Cl)N/N=C/c1ccccc1C(=O)O,0,0,0,40,0,0,50,0,
Cc1ccc(C(OCC(O)CNC(CO)C(O)c2ccc([N+](=O)[O-])cc2)c2ccccc2)cc1 (stereo unspecified),0,0,0,0,0,0,-,-,
O=C(O)CN1C(=O)/C(=C\C(Br)=C\c2ccccc2)SC1=S,0,0,0,38,0,0,72,0,
Cc1ccc(-n2cccc2/C=C2\C(=N)N3N=C(c4ccco4)SC3=NC2=O)cc1,0,0,0,42,0,0,85,0,DNA FID DR=0
CCOC(=O)c1cnc(-c2ccccc2)nc1Oc1cccc(Cl)c1,0,0,0,0,0,0,-,-,
Cc1cccc(NC(=O)CSc2nnc(-c3ccco3)c(-c3ccco3)n2)c1C,0,0,0,52,0,0,77,0,
COCCCNc1nc(-c2ccc(Cl)cc2)nc2ccccc12,0,0,0,0,0,0,-,-,
Cc1ccnc2nc(C(=O)OCC(=O)NCc3cccc(Cl)c3)nn12,-,0,0,-,-,-,-,-,
C=CCn1c(SCC(=O)NCCCC)nc2scc(-c3ccco3)c2c1=O,0,0,0,50,0,0,82,0,DNA FID DR=0
OCCNc1nc(-c2ccccc2)nc2ccccc12,0,0,0,0,0,0,-,-,
C/C=C(\C)C(=O)O[C@@H]([C@H](O)c1cc2ccc(=O)oc2cc1OC)C(C)(C)O,-,0,0,-,-,-,-,-,
O=C(c1ccco1)N1CCN(C(=O)c2cn(-c3ccccc3)nc2-c2ccccc2)CC1,-,0,0,-,-,-,-,-,
COCCN(C(=O)Cc1cccs1)C(C(=O)NCc1ccc(OC)cc1)c1ccccc1 (stereo unspecified),0,0,0,0,0,0,-,-,
Cc1ccccc1OCC(=O)NNC(=O)Cn1[nH]c(=O)c2ccccc2c1=O,-,0,0,-,-,-,-,-,
CCN(CC)CCCNc1nc2cc(OC)c(OC)cc2c2nc(-c3cccnc3)nn12,0,0,0,0,0,0,-,-,
CCN(CC)S(=O)(=O)c1ccc(OC)c(NC(=O)/C=C/c2ccco2)c1,0,0,0,63,0,0,0,0,
CCOC(=O)c1ccc(N2C(=O)c3n[nH]c(-c4ccco4)c3C2c2ccc([N+](=O)[O-])cc2)cc1 (stereo unspecified),0,0,0,38,0,0,0,0,
Cc1cccc(N(C(=O)Cn2nnc3ccccc32)C(C(=O)NCc2ccco2)c2ccncc2)c1 (stereo unspecified),0,0,0,0,0,0,-,-,
Cc1nc(N[C@@H](Cc2c[nH]c3ccccc23)C(=O)O)c2oc3ccccc3c2n1,0,-,0,42,0,0,0,0,
CC(=O)c1ccc(S(=O)(=O)NC2CC(=O)N(c3ccc(Cl)cc3)C2)cc1 (stereo unspecified),-,0,0,-,-,0,-,-,
